Measured values as given in ChEMBL document CHEMBL4261600 (Eur J Med Chem, 2018).
The source made the active and inactive calls.

How the values were obtained:
[1] = system: SK-N-BE(2)-M17; test: Antiproliferative activity against human BE(2)-M17 cells after 72 hrs by Celltiter-Glo assay; assay type: functional; conditions: SK-N-BE(2)-M17, 72 h
Procedure, shortened: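 Cells seeded at 3000/well in 96-well plates, exposed to serially diluted compound for 72 h at 37 °C, 5% CO2. Viability read by CellTiter-Glo luminescence and normalized to DMSO control. GI50 derived from curve fit, mean of three independent measurements. Culture media: DMEM/10% FBS for adherent lines; IMDM for MV4-11 and MEC-1/2; RPMI 1640 for suspension lines and CHL.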

[2] = system: HL-60; test: Induction of apoptosis in human HL60 cells assessed as decrease in c-MYC level after 2 hrs by immunoblotting analysis; assay type: functional, cell-based
[3] = system: HL-60; test: Induction of apoptosis in human HL60 cells assessed as decrease in XIAP level up to 3 uM after 2 hrs by immunoblotting analysis; assay type: functional, cell-based
[4] = Cmax in mouse at 3 mg/kg, iv by LC-MS/MS analysis; assay type: ADME, organism-based; set-up: dose 3 mg/kg, route intravenous; conditions: in vivo
[5] = Cmax in Sprague-Dawley rat at 20 mg/kg, po by LC-MS/MS analysis; assay type: ADME, organism-based; set-up: dose 20 mg/kg, route oral; conditions: in vivo
[6] = AUC (0 to infinity) in mouse at 10 mg/kg, po by LC-MS/MS analysis; assay type: ADME, organism-based; set-up: dose 10 mg/kg, route oral, time infinity; conditions: in vivo
Procedure, shortened: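 Non-compartmental PK. Male SD rats 190-210 g, mice and beagle dogs acclimatized one week, fasted 12 h with water, split into iv and po groups (mice 48, rats 6, dogs 6). iv 3/3/2 mg/kg (mice/rats/dogs); po 10/20/10 mg/kg; vehicle DMSO in 5% glucose water. Blood at 2 or 5 to 720 min; plasma protein-precipitated with methanol, caffeine internal standard, LC-MS/MS.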

[7] = biological target: Bone morphogenetic protein receptor type-2 (Homo sapiens) (UniProt Q13873); test: Binding affinity to wild-type human partial length BMPR2 (R179 to Q526 residues) expressed in mammalian expression system assessed as remaining unbound target protein level at 1000 nM by Kinomescan method relative to control
Procedure, shortened: (§1)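 Profiled in a KINOMEscan binding panel with the inhibitor at a single concentration of 1 μM. Binding to each kinase was read out as percent of control, relative to a DMSO control. Strong binders were defined as those with a percent control value below 1.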

[8] = biological target: Calcium/calmodulin-dependent protein kinase type II subunit alpha (Homo sapiens) (UniProt Q9UQM7); test: Binding affinity to wild-type human partial length CAMK2A (M1 to K328 residues) expressed in bacterial expression system assessed as remaining unbound target protein level at 1000 nM by Kinomescan method relative to control; procedure, shortened: as §1
[9] = biological target: Cyclin-dependent kinase 3 (Homo sapiens) (UniProt Q00526); test: Binding affinity to wild-type human full length CDK3 (M1 to H305 residues) expressed in bacterial expression system assessed as remaining unbound target protein level at 1000 nM by Kinomescan method relative to control
Procedure, shortened: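 KINOMEscan competitive binding profile at 1 μM inhibitor. Remaining target binding reported as percent of DMSO control.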

[10] = biological target: Casein kinase I isoform epsilon (Homo sapiens) (UniProt P49674); test: Binding affinity to wild-type human full length CSNK1E (M1 to K416 residues) expressed in bacterial expression system assessed as remaining unbound target protein level at 1000 nM by Kinomescan method relative to control
Procedure, shortened: (§2)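 Single-point competition binding screen across a panel of 468 kinases and mutants, with the inhibitor at 1 μM. Binding is read out as percent of a DMSO control, and targets below 1 percent control were classed as strong binders.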

[11] = biological target: Serine/threonine-protein kinase DCLK2 (Homo sapiens) (UniProt Q8N568); test: Binding affinity to wild-type human partial length DCAMKL2 (K273 to V664 residues) expressed in bacterial expression system assessed as remaining unbound target protein level at 1000 nM by Kinomescan method relative to control
[12] = biological target: Focal adhesion kinase 1 (Homo sapiens) (UniProt Q05397); test: Binding affinity to wild-type human partial length FAK (D402 to R696 residues) expressed in bacterial expression system assessed as remaining unbound target protein level at 1000 nM by Kinomescan method relative to control
[13] = biological target: G protein-coupled receptor kinase 4 (Homo sapiens) (UniProt P32298); test: Binding affinity to wild-type human full length GRK4 (M1 to C578 residues) expressed in bacterial expression system assessed as remaining unbound target protein level at 1000 nM by Kinomescan method relative to control; procedure, shortened: as §2
[14] = biological target: Interleukin-1 receptor-associated kinase 1 (Homo sapiens) (UniProt P51617); test: Binding affinity to wild-type human partial length IRAK1 (R194 to S712 residues) expressed in mammalian expression system assessed as remaining unbound target protein level at 1000 nM by Kinomescan method relative to control
Procedure, shortened: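 KINOMEscan binding panel of 468 kinases/mutants. Inhibitor was tested at a single concentration of 1 μM. Binding is reported as percent of control, defined relative to a DMSO control.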

[15] = biological target: Mitogen-activated protein kinase 9 (Homo sapiens) (UniProt P45984); test: Binding affinity to wild-type human full length JNK2 (M1 to Q382 residues) expressed in mammalian expression system assessed as remaining unbound target protein level at 1000 nM by Kinomescan method relative to control
Procedure, shortened: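 KINOMEscan competition binding profile across a panel of 468 kinases and mutants, with the inhibitor tested at a single concentration of 1 μM. Binding is reported as percent of control, meaning signal relative to a DMSO control.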

[16] = biological target: Phosphatidylinositol 4,5-bisphosphate 3-kinase catalytic subunit gamma isoform (Homo sapiens) (UniProt P48736); test: Binding affinity to wild-type human partial length PIK3CG (S144 to A1102 residues) expressed in mammalian expression system assessed as remaining unbound target protein level at 1000 nM by Kinomescan method relative to control
[17] = biological target: Protein kinase C theta type (Homo sapiens) (UniProt Q04759); test: Binding affinity to wild-type human partial length PRKCQ (L350 to S706 residues) expressed in bacterial expression system assessed as remaining unbound target protein level at 1000 nM by Kinomescan method relative to control
[18] = biological target: Ribosomal protein S6 kinase alpha-3 (Homo sapiens) (UniProt P51812); test: Binding affinity to wild-type human partial length C-terminal RSK2 kinase domain 2 (V402 to S715 residues) expressed in mammalian expression system assessed as remaining unbound target protein level at 1000 nM by Kinomescan method relative to control; procedure, shortened: as §1
[19] = biological target: Non-receptor tyrosine-protein kinase TYK2 (Homo sapiens) (UniProt P29597); test: Binding affinity to wild-type human partial length TYK2 JH2 pseudokinase domain (G556 to D888 residues) expressed in mammalian expression system assessed as remaining unbound target protein level at 1000 nM by Kinomescan method relative to control
[20] = biological target: Serine/threonine-protein kinase WNK3 (Homo sapiens) (UniProt Q9BYP7); test: Binding affinity to wild-type human partial length WNK3 (M1 to D434 residues) expressed in mammalian expression system assessed as remaining unbound target protein level at 1000 nM by Kinomescan method relative to control
[21] = biological target: Serine/threonine-protein kinase 25 (Homo sapiens) (UniProt O00506); test: Binding affinity to wild-type human partial length YSK1 (V14 to H295 residues) expressed in bacterial expression system assessed as remaining unbound target protein level at 1000 nM by Kinomescan method relative to control
Serine/threonine-protein kinase 25 (Homo sapiens), sequence (O00506 whole entry, looked up, the tested form may be a part): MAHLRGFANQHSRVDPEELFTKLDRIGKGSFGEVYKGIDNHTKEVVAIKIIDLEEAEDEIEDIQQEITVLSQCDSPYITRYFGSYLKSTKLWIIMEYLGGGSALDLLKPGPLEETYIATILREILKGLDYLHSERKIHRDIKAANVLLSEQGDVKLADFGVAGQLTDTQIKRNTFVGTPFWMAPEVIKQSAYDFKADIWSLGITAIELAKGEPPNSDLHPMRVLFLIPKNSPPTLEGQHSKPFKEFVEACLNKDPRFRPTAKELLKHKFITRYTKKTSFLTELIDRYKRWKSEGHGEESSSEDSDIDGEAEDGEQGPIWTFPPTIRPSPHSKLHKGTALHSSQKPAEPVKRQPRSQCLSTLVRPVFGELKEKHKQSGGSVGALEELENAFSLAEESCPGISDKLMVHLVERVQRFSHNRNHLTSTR

Focal adhesion kinase 1 (Homo sapiens), sequence (Q05397 2-1052 limits assumed): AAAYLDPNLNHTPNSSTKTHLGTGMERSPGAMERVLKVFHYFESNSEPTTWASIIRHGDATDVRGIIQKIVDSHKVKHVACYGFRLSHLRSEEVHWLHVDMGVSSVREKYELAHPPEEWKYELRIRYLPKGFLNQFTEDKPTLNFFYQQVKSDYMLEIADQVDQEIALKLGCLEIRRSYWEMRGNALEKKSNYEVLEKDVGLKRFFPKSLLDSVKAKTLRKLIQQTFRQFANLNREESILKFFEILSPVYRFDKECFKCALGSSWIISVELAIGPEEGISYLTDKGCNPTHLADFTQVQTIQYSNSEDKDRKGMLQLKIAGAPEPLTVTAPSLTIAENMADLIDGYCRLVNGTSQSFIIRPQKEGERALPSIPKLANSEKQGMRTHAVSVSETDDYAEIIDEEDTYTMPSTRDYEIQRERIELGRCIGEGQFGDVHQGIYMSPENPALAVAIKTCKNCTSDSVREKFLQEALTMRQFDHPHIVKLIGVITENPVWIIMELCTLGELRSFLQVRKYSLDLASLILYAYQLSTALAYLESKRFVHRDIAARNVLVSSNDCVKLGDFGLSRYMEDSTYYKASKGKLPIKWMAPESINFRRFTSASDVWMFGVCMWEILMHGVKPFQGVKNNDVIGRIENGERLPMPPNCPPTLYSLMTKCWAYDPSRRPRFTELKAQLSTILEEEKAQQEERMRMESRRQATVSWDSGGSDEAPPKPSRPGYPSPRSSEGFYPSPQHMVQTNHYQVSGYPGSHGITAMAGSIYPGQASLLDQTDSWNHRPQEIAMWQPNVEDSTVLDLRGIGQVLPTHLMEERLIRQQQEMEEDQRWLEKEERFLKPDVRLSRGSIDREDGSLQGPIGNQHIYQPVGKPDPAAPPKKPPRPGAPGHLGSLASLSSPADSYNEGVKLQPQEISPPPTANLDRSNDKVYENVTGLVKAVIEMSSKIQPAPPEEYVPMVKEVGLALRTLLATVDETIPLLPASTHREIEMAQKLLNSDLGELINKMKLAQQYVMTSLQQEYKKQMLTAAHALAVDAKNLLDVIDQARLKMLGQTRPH
Mitogen-activated protein kinase 9 (Homo sapiens), sequence (P45984 whole entry, looked up, the tested form may be a part): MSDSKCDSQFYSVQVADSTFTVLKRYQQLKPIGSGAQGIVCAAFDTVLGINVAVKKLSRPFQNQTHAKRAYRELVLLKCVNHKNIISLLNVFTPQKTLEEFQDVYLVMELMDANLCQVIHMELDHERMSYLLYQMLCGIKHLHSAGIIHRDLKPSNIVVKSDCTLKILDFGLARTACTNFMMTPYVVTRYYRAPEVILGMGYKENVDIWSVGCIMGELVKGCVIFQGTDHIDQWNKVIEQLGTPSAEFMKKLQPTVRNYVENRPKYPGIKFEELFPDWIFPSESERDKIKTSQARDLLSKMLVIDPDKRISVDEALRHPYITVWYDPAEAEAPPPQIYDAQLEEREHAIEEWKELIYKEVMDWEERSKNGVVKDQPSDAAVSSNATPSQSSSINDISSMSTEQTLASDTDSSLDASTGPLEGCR
Protein kinase C theta type (Homo sapiens), sequence (Q04759 whole entry, looked up, the tested form may be a part): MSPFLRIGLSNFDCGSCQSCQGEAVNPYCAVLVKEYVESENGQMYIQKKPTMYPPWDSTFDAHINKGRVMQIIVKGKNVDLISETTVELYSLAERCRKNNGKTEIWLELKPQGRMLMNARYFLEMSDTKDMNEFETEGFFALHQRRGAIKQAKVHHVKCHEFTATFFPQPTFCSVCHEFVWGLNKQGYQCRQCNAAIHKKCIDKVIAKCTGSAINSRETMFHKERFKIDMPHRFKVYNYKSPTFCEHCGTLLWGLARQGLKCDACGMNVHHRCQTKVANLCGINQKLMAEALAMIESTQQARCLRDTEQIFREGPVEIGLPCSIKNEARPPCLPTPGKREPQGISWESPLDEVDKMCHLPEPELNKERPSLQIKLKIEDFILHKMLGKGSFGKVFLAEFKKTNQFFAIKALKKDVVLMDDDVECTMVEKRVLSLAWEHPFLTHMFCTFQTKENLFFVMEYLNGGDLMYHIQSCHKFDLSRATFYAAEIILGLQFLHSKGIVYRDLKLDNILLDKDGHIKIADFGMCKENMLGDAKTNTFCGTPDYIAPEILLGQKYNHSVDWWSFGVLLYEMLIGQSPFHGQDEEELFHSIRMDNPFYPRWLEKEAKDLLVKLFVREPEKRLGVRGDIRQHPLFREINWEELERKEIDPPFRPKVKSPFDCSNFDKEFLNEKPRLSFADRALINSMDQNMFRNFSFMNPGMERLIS
G protein-coupled receptor kinase 4 (Homo sapiens), sequence (P32298 whole entry, looked up, the tested form may be a part): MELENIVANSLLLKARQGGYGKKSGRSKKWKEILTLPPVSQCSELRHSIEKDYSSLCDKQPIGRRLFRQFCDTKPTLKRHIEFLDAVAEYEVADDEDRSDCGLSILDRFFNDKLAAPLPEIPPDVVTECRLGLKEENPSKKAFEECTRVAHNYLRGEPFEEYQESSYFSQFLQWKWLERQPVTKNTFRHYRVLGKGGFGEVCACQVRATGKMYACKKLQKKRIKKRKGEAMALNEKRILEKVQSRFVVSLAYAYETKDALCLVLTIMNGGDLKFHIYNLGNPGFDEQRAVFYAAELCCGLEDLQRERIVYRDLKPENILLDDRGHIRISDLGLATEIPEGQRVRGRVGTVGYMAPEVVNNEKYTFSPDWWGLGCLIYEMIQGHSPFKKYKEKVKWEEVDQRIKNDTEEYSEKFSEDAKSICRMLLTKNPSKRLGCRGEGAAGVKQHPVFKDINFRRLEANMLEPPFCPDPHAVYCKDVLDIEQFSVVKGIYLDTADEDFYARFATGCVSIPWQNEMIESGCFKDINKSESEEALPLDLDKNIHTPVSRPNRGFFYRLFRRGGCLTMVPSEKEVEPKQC
Bone morphogenetic protein receptor type-2 (Homo sapiens), sequence (Q13873 whole entry, the tested form may be a part): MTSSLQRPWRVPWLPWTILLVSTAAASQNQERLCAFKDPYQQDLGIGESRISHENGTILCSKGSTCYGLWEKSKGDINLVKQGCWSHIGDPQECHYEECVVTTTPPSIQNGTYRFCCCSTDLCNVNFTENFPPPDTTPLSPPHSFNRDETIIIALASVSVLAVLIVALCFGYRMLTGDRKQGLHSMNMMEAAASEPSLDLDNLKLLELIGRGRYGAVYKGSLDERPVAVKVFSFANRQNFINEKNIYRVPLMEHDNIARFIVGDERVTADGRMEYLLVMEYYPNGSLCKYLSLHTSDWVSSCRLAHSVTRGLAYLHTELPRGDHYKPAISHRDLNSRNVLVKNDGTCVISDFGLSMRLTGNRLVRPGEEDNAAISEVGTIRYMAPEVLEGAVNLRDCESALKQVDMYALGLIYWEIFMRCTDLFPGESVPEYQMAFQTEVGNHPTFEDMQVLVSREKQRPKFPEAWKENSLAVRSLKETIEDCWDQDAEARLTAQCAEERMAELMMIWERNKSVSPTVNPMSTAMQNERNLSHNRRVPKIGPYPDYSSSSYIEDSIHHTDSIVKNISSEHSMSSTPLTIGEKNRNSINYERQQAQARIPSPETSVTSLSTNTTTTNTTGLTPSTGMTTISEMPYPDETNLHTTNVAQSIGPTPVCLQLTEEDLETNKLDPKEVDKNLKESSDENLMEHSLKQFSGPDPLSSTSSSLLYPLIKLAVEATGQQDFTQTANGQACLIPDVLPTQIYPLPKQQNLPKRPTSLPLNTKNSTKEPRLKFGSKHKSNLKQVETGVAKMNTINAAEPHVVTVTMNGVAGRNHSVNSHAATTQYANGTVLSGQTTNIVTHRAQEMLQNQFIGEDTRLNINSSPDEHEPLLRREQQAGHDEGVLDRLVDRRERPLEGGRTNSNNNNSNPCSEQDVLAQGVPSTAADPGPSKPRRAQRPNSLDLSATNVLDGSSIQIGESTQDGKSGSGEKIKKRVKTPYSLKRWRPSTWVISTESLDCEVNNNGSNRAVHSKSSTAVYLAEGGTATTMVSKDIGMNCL
Serine/threonine-protein kinase DCLK2 (Homo sapiens), sequence (Q8N568 whole entry, the tested form may be a part): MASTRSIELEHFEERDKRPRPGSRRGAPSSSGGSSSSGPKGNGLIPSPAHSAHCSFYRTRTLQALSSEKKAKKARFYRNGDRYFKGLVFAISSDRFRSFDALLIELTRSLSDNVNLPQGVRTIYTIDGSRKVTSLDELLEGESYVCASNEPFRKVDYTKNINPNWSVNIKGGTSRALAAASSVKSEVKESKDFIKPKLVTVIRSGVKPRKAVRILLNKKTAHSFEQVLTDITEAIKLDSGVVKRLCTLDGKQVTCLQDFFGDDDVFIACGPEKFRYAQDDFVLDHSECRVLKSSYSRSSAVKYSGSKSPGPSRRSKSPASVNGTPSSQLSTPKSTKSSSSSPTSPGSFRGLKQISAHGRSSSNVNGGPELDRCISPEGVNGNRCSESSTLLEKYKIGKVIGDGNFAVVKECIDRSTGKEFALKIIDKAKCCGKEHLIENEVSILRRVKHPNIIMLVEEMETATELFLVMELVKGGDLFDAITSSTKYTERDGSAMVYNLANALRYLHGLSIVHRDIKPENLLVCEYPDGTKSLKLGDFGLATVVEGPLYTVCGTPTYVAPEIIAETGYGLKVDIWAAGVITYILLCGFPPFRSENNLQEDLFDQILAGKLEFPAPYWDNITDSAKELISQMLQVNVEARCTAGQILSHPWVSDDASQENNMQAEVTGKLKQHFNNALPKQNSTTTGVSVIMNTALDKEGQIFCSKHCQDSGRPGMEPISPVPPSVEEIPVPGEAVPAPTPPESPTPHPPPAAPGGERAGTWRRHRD

## COCCN[C@H]1CC[C@H](Nc2cc(-c3csc(NCC4(C#N)CCOCC4)n3)c(Cl)cn2)CC1
[1]
  GI50: 34 nM
[2]
  Activity: Dose-dependent effect
[3]
  Activity: inactive
[4]
  Cmax: 573 ng/mL
[5]
  Cmax: 329 ng/mL
[6]
  AUC(0-inf): 612 ng·h/mL
[7]
  Activity: 100%
[8]
  Activity: 100%
[9]
  Activity: 81%
[10]
  Activity: 87%
[11]
  Activity: 96%
[12]
  Activity: 84%
[13]
  Activity: 96%
[14]
  Activity: 57%
[15]
  Activity: 8.2%
[16]
  Activity: 99%
[17]
  Activity: 100%
[18]
  Activity: 98%
[19]
  Activity: 100%
[20]
  Activity: 97%
[21]
  Activity: 92%
